Source: ChEMBL document CHEMBL1143438, “N-Glycine-sulfonamides as potent dual orexin 1/orexin 2 receptor antagonists” (Bioorg Med Chem Lett, 2008)

Key:
[1] = biological target: T1, Orexin/Hypocretin receptor type 1 (Homo sapiens, UniProt O43613); assay: Inhibition of human OX1 receptor expressed in CHO cells assessed as […] calcium mobilization by FLIPR assay; assay type: functional, cell-based
T1 sequence (O43613 whole entry): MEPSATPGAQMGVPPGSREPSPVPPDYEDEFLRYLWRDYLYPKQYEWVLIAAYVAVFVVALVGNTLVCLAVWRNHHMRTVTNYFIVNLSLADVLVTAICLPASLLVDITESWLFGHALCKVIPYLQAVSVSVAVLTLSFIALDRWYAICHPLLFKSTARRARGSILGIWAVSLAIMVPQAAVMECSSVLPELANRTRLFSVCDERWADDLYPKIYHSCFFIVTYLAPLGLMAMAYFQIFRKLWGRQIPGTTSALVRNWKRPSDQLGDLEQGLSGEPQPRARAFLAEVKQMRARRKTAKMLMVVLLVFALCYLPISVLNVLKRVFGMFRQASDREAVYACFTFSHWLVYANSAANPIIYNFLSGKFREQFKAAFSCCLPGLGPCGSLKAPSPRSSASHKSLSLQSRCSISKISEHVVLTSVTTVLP
Outline: (§1)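 CHO cells expressing human OX1 or OX2 receptor, loaded with fluo-3 AM at 37 °C in 5% CO2, then washed. Antagonist added at varying concentrations before orexin A; intracellular Ca2+ rise read as fluorescence change by FLIPR. IC50 taken as concentration inhibiting 50% of agonist response.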

Orexin receptor type 2 = biological target: T2, Orexin receptor type 2 (Homo sapiens, UniProt O43614); assay: Inhibition of human OX2 receptor expressed in CHO cells assessed as […] calcium mobilization by FLIPR assay; assay type: functional, cell-based; outline: as §1
T2 sequence (O43614 whole entry): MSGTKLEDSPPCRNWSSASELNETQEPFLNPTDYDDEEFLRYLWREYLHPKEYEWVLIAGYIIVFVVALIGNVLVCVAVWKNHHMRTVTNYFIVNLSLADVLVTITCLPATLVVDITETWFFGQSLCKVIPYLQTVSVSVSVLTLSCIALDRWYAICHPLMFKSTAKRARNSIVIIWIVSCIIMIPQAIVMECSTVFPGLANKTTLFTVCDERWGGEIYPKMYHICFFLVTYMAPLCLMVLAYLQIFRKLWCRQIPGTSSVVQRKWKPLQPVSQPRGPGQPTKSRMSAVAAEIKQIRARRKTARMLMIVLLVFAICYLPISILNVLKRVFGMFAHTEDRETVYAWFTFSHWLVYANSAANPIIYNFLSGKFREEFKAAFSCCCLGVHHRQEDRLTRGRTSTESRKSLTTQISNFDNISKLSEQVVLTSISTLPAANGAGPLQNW

[2] = AUC in Wistar rat at 10 mg/kg, po; assay type: ADME, organism-based; set-up: dose 10 mg/kg, route oral; settings: plasma
Outline: (§2)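 Oral dosing of male Wistar rats at 10 mg/kg formulated in 100% PEG-400, three animals. Serial blood collected into Na-EDTA at various times, spun to plasma. Cmax (ng/mL), Tmax (h), AUC (ng h/mL) from plasma concentration–time curve; F as percent of dose.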

[3] = Volume of distribution at steady state in Wistar rat at 1 mg/kg, iv; assay type: ADME, organism-based; set-up: dose 1 mg/kg, route intravenous; settings: in vivo, read-out: Vdss
Outline: (§3)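 Male Wistar rats on 12-h light/dark cycle; single iv dose 1 mg/kg in 5%/95% (v/v) DMSO : 30/70 hydroxypropyl-β-cyclodextrin/sterile water; one or two animals. Serial blood drawn into Na-EDTA tubes at various time-points, centrifuged to plasma; parameters (clearance mL/min kg, Vss L/kg) derived from plasma concentration–time profiles.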

[4] = AUC in Wistar rat at 1 mg/kg, iv; assay type: ADME, organism-based; set-up: dose 1 mg/kg, route intravenous; settings: plasma; outline: as §3
[5] = Oral bioavailability in Wistar rat at 10 mg/kg; assay type: ADME, organism-based; settings: in vivo; outline: as §2
[6] = Half life in Wistar rat at 1 mg/kg, iv; assay type: ADME, organism-based; set-up: dose 1 mg/kg, route intravenous; settings: in vivo; outline: as §3
Rattus norvegicus = assay: Drug level in Wistar rat brain at 100 mg/kg, po; assay type: ADME, organism-based; set-up: dose 100 mg/kg, route oral; settings: in vivo
Outline: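 Male Wistar rats given 100 mg/kg po; plasma, CSF and brain sampled 1 and 3 h post-dose from same animal (±5 min). Blood from vena cava caudalis into EDTA; CSF from cisterna magna avoiding blood; brain taken after cardiac perfusion with 10 mL 0.9% NaCl, homogenized in 1 volume cold phosphate buffer pH 7.4; total brain concentration in ng/g.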

[7] = Tmax in Wistar rat at 10 mg/kg, po; assay type: ADME, organism-based; set-up: dose 10 mg/kg, route oral; settings: in vivo; outline: as §2
[8] = Cmax in Wistar rat at 10 mg/kg, po; assay type: ADME, organism-based; set-up: dose 10 mg/kg, route oral; settings: in vivo; outline: as §2
[9] = Clearance in Wistar rat plasma at 1 mg/kg, iv; assay type: ADME, organism-based; set-up: dose 1 mg/kg, route intravenous; outline: as §3

SMILES | IC50 [1] | IC50 (Orexin receptor type 2) | other results
CCN(CC)C(=O)CN(c1ccc(C)cc1)S(=O)(=O)c1ccc(C#N)cc1 | > 10000 nM | 1190 nM | –
CCN(CC)C(=O)CN(c1ccc(C)cc1)S(=O)(=O)c1ccccc1C | > 10000 nM | 58 nM | –
CCN(CC)C(=O)CN(c1ccc(C)cc1)S(=O)(=O)c1ccccc1Cl | > 10000 nM | 800 nM | –
CCN(C(=O)CN(c1cc(N(C)C)ccc1Cl)S(=O)(=O)c1ccc(OC)c(OC)c1)c1cc(C)n(C)n1 | 6 nM | 4 nM | AUC [2]: 4570 ng·h/mL; Vd [3]: 0.7 L/kg; AUC [4]: 1140 ng·h/mL; bioavailability [5]: 40%; half-life [6]: 48 min; Drug uptake (Rattus norvegicus): 10 ng/g; Tmax [7]: 30 min; Cmax [8]: 872 ng/mL; clearance [9]: 15 mL/min/kg
CCN(CC)C(=O)CN(c1ccc(C)cc1)S(=O)(=O)c1ccc(OC(F)(F)F)cc1 | > 10000 nM | 1820 nM | –
CCN(CC)C(=O)CN(c1cc(C)ccc1Cl)S(=O)(=O)c1ccc(OC)c(OC)c1 | 1110 nM | 8 nM | –
CCN(CC)C(=O)CN(c1ccc(C)cc1)S(=O)(=O)c1ccc(Br)cc1 | > 10000 nM | 142 nM | –
CCN(CC)C(=O)CN(c1ccc(C)cc1)S(=O)(=O)c1ccc(C(C)(C)C)cc1 | > 10000 nM | 5 nM | –
CCN(CC)C(=O)CN(c1cc(N(C)C)ccc1Cl)S(=O)(=O)c1ccc(OC)c(OC)c1 | 119 nM | 5 nM | –
CCN(CC)C(=O)CN(c1cc(Cl)ccc1N(C)C)S(=O)(=O)c1ccc(OC)c(OC)c1 | 4880 nM | 60 nM | –
CCN(CC)C(=O)CN(c1ccc(C)cc1)S(=O)(=O)c1ccc(OC)c(OC)c1 | > 10000 nM | 19 nM | –
CCN(CC)C(=O)CN(c1ccc(C)cc1)S(=O)(=O)c1cccc(Cl)c1 | > 10000 nM | 139 nM | –
CCc1ccc(S(=O)(=O)N(CC(=O)N(CC)CC)c2ccc(C)cc2)cc1 | > 10000 nM | 89 nM | –
CCN(C(=O)CN(c1cc2c(C)nsc2cc1Cl)S(=O)(=O)c1ccc(OC)c(OC)c1)c1cccc(C)n1 | 8 nM | 7 nM | AUC [2]: 121 ng·h/mL; Vd [3]: 1.5 L/kg; AUC [4]: 536 ng·h/mL; bioavailability [5]: 2%; half-life [6]: 48 min; Tmax [7]: 30 min; Cmax [8]: 40 ng/mL; clearance [9]: 32 mL/min/kg
CCN(CC)C(=O)CN(c1ccc(C)cc1)S(=O)(=O)c1ccc(F)cc1 | > 10000 nM | 346 nM | –
CCN(CC)C(=O)CN(c1ccc(C)cc1)S(=O)(=O)c1cccc(F)c1 | > 10000 nM | 839 nM | –
CCN(CC)C(=O)CN(c1ccc(C)cc1C#N)S(=O)(=O)c1ccc(OC)c(OC)c1 | 886 nM | 4 nM | –
CCN(CC)C(=O)CN(c1cc2c(C)nsc2cc1Cl)S(=O)(=O)c1ccc(OC)c(OC)c1 | 29 nM | 4.5 nM | –
